{"data": "Experimental data of several laboratories", "target": "MAP/microtubule affinity-regulating kinase 4 (MARK4, Homo sapiens, UniProt Q96L34)", "Residues used in one study (Q96L34 1-752)": "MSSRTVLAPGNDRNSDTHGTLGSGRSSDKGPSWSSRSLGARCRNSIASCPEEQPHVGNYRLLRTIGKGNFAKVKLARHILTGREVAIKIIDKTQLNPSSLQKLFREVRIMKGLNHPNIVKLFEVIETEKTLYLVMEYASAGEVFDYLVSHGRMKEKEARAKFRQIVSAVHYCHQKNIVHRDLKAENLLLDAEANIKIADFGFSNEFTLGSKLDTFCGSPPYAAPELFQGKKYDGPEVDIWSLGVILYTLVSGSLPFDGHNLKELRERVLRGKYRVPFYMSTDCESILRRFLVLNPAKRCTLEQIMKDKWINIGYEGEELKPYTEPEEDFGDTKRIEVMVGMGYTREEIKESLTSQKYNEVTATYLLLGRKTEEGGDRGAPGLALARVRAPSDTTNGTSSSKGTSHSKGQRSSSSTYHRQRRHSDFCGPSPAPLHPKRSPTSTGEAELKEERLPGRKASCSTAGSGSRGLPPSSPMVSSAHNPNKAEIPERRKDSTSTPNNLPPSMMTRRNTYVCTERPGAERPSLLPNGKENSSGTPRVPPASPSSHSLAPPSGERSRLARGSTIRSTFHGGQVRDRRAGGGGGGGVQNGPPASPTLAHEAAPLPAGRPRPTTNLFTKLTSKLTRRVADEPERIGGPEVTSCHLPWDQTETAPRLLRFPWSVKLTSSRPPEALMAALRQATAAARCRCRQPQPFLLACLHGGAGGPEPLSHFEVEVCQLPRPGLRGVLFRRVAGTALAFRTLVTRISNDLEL", "note": "Lines come from different studies, so protocols differ."}
{"Compound": "Cn1cncc1[C@@](O)(COc1ccc(C#N)cc1-c1ccc(OC(F)(F)F)cc1)c1ccc(C#N)cc1", "effect on": "cell-free assay", "method": "competition with immobilised ligand", "tested at": "1 µM", "endpoint": "remaining binding", "value": "100%"}
{"Compound": "CC(C)(C)c1cc(C=C(C#N)C#N)cc(Br)c1O", "effect on": "enzyme activity", "mode": "inhibitor", "tested at": "0.5 µM", "endpoint": "remaining activity", "value": "103%"}
{"Compound": "Cc1nn(C)cc1-c1nc2c(N3CCN(Cc4ccc(Cl)cc4)CC3)c(Cl)cnc2[nH]1", "effect on": "binding", "method": "competition with immobilised ligand", "tested at": "1 µM", "endpoint": "remaining binding", "value": "29%"}
{"Compound": "O=c1[nH]c2ccccc2n1C1CCN(Cc2ccc(-c3[nH]c4cc5ncnc5cc4nc3-c3ccccc3)cc2)CC1", "effect on": "cell-free assay", "tested at": "0.5 µM", "endpoint": "remaining signal", "value": "102%"}
{"Compound": "Cn1cc(-c2cc(F)cc(N3CCn4c(cc5c4CCCC5)C3=O)c2CO)cc(Nc2ccc(N3CCN(C4COC4)CC3)cn2)c1=O", "effect on": "enzyme activity", "mode": "inhibitor", "tested at": "0.1 µM", "endpoint": "inhibition", "value": "9%"}
{"Compound": "COc1ncccc1-c1cnn2ccc(N3CCN(C(=O)OC(C)C)CC3)nc12", "effect on": "binding", "method": "competition with immobilised ligand", "tested at": "1 µM", "endpoint": "remaining binding", "value": "100%"}
{"Compound": "Nc1ncc(-c2nc(N3CCOCC3)nc(N3CCOCC3)n2)c(C(F)F)n1", "effect on": "binding", "method": "competition with immobilised ligand", "tested at": "10 µM", "endpoint": "remaining binding", "value": "90%"}
{"Compound": "Cn1cc(-c2cccc(N3CCc4c(sc5c4CC(C)(C)C5)C3=O)c2CO)cc(Nc2ccncn2)c1=O", "effect on": "enzyme activity", "mode": "inhibitor", "tested at": "1 µM", "endpoint": "inhibition", "value": "3%"}
{"Compound": "COc1cc(Nc2ncc(F)c(Nc3ccc4c(n3)NC(=O)C(C)(C)O4)n2)cc(OC)c1OC", "effect on": "binding", "method": "competition with immobilised ligand", "tested at": "10 µM", "endpoint": "inhibition", "value": "99%"}
